Screening results: PubChem BioAssay, Broad Institute
INS-1E ATP HTS = INS-1E beta cell protection from cytokine death. hit rate 0.1% among 20,000. INS-1E cytokine-induced death, ATP luminescence, 48 h; normalised: neutral wells 0, positive control 100. protection from cytokine-induced ATP loss, % at 10 µM;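 active means mean replicate protection from cytokine-induced ATP loss at least 50% and at least 75% of replicates each reaching 50%; inconclusive means meets only one of the two criteria, mean or replicate share; inactive means fails both the mean and replicate share criteria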
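Material: INS-1E rat cells; Quantity: 8000 cells/well; Buffer or medium: phenol-red-free RPMI with 5% fetal bovine serum; Probe or stimulus: cytokine cocktail of IFN-γ, TNF-α and IL-1β; Compound dosing: single test concentration per compound, delivered by pin transfer; Incubation: 48 h co-treatment, 10 min post-lysis read; Signal: CellTiter-Glo luminescence.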
A1 apoptosis 2 = A1 inhibition read as caspase activation; MEF A1-2A-BIM cells, caspase-Glo luminescence, 3 h; percent of clofoctol response, DMSO zero; caspase activation, % (test concentration not listed); 24,000 tested, under 10 active; in the data active means caspase activation above about 5.9%; inconclusive means no clear call, values can overlap the other calls; inactive means below about 2.2%
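Test system – A1-2A-BIM-expressing MEF cells · Input – 2500 cells/well · Medium – RPMI-1640 growth medium with 10% FBS · Compound dosing – 50 nL pinned compound · Timing – 3 h compound exposure at 37 °C · Technique – Caspase-Glo luminescence (DEVD substrate) · Evaluation – Caspase-3/7 activity from luminescence increase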
T cruzi HTS = intracellular Trypanosoma cruzi inhibition | hit rate 4.9% among 22,000 | intracellular Trypanosoma cruzi in host cells, plate reader | activity score (inhibition), % at 5.01 µM; in the data active means activity score above about 55%; inconclusive means no clear call, values can overlap the other calls;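 further: parasites and compound incubated about four days before reading; 0% = median of neutral control wells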
Numbers without * were called inactive; ? = inconclusive; . = not tested or not shown. The full list was thinned out, with hits kept by preference.

SMILES	INS-1E ATP HTS	A1 apoptosis 2	T cruzi HTS
C[C@@H]1CN([C@@H](C)CO)C(=O)c2cc(NS(=O)(=O)c3ccc(F)cc3)ccc2O[C@H]1CN(C)Cc1ccc(C(F)(F)F)cc1	-13	-1	38
O=C(O)CCCCCCC(=O)N/N=C/c1cn(S(=O)(=O)c2ccccc2)c2ccccc12	7	.	-5
C=CCOC(=O)[C@H]1[C@@H]2C(=O)O[C@@H](c3ccccc3)[C@@H](c3ccccc3)N2[C@@H](c2ccc(OCCOC(=O)[C@@H]3C[C@@H]4C(=O)N[C@@H](CC(C)C)C(=O)N4[C@@H]3c3cccc(OCCO)c3)cc2)[C@]12C(=O)Nc1ccc(I)cc12	.	1	.
COc1ccc(NC(=O)Nc2ccc3c(c2)CC(=O)N([C@H](C)CO)C[C@H](C)[C@@H](CN(C)Cc2ccc(-c4ccccc4)cc2)O3)cc1	.	0	.
Cc1ccc(S(=O)(=O)Nc2ccc3c(c2)C(=O)N([C@H](C)CO)C[C@@H](C)[C@@H](CN(C)Cc2ccc(Cl)c(Cl)c2)OCCCC[C@H](C)O3)cc1	.	0	.
C[C@@H]1CN([C@H](C)CO)C(=O)c2cccc(NC(=O)c3ccncc3)c2O[C@@H]1CN(C)Cc1ccc(Cl)c(Cl)c1	-7	-1	76*
CCn1c2ccccc2c2cc(/C=N/NC(=O)CCCCCCC(=O)Nc3ccccc3O)ccc21	-12	.	16
C[C@@H]1CN([C@H](C)CO)C(=O)Cc2cc(N(C)C)ccc2O[C@H]1CN(C)Cc1ccc(C(=O)Nc2ccccc2N)cc1	18	.	69*
Cc1ccc(S(=O)(=O)Nc2ccc3c(c2)C(=O)N([C@@H](C)CO)C[C@H](C)[C@H](CN(C)Cc2ccc(C(=O)O)cc2)O3)cc1	8	.	-19
O=C(Nc1ccccc1[N+](=O)[O-])c1ccc(CNc2nccc(-c3cccnc3)n2)cc1	.	1	.
O=C(O)CCCCCC(=O)N=NC=C1C=CN(O)C=C1	-10	1	-6
COc1ccc(S(=O)(=O)Nc2ccc3c(c2)CC(=O)N([C@@H](C)CO)C[C@H](C)[C@@H](CN(C)Cc2ccc(C(F)(F)F)cc2)O3)cc1	-13	0	83*
C[C@H]1CN([C@@H](C)CO)C(=O)c2cc(NC(=O)Cc3cn(C)c4ccccc34)ccc2O[C@H]1CN(C)Cc1ccc(C(F)(F)F)cc1	.	0	43*
CCOc1ncnc2ccc(Br)cc12	.	1	.
C=CCNC(=O)[C@@H]1[C@H]2C(=O)O[C@H](c3ccccc3)[C@H](c3ccccc3)N2[C@H](c2ccccc2OCCO)[C@@]12C(=O)Nc1ccc(C#CC3(O)CCCCCC3)cc12	.	-1	.
COc1ccc(Br)cc1/C=N/NC(=O)CCCCC(=O)NO	.	0	.
O=C(NO)c1cccc(C(=O)N/N=C/c2ccc(B(O)O)cc2)c1	-14	-3	-16
C[C@@H]1CN([C@H](C)CO)C(=O)c2cccc(NC(=O)c3cnccn3)c2O[C@H]1CN(C)Cc1ccc(Cl)c(Cl)c1	-11	.	28
C[C@@H]1CN([C@@H](C)CO)C(=O)Cc2cc(NC(=O)Nc3ccc4c(c3)OCO4)ccc2O[C@@H]1CN(C)C(=O)Nc1ccc(C(F)(F)F)cc1	-10	.	7
O=C(N/N=C/c1ccc2ccccc2c1)c1ccccn1	1	-9	-7
O=C(CCCCCCC(=O)N/N=C/c1ccc(Br)o1)NO	.	0	.
COc1cccc(OC)c1/C=N/NC(=O)CCCCCC(=O)NO	.	-1	.
C[C@H](CO)N1C[C@H](C)[C@@H](CN(C)Cc2ccc(C(F)(F)F)cc2)OCc2cnnn2CCCC1=O	.	0	61*
O=C(O)CCCCCCC(=O)N/N=C/c1ccc(Br)o1	10	0	-12
COC(=O)CCCCCCC(=O)N/N=C/c1c(O)ccc2ccccc12	25	-1	27
SMILES	INS-1E ATP HTS	A1 apoptosis 2	T cruzi HTS
Cc1ccc(S(=O)(=O)N(C)C[C@H]2Oc3c(NC(=O)c4nc5ccccc5s4)cccc3C(=O)N([C@@H](C)CO)C[C@@H]2C)cc1	-12	.	75*
COc1ccc(CN(C)C[C@@H]2Oc3c(NC(=O)Nc4ccc(C(F)(F)F)cc4)cccc3C(=O)N([C@@H](C)CO)C[C@H]2C)cc1	-95	0	67*
O=C(N/N=C/c1ccc(-c2cccc(Cl)c2)o1)c1ccccn1	13	-1	85*
COc1ccc(NC(=O)N(C)C[C@@H]2Oc3ncc(-c4cccc(C(F)(F)F)c4)cc3C(=O)N([C@H](C)CO)C[C@@H]2C)cc1	.	-1	59*
COc1ccc(NC(=O)Nc2ccc3c(c2)C(=O)N([C@H](C)CO)C[C@H](C)[C@@H](CN(C)C(=O)Nc2ccc(C(F)(F)F)cc2)OCCCC[C@@H](C)O3)cc1	-16	.	69*
Cc1ccc(S(=O)(=O)Nc2cccc3c2O[C@@H](CN(C)Cc2ccc4c(c2)OCO4)[C@@H](C)CN([C@H](C)CO)C3=O)cc1	-8	.	-11
Cc1ccc(S(=O)(=O)Nc2ccc3c(c2)CC(=O)N([C@@H](C)CO)C[C@@H](C)[C@@H](CN(C)S(=O)(=O)c2ccc(Cl)cc2)O3)cc1	1	0	62*
C[C@@H]1CCCCO[C@H](CN(C)C(=O)Nc2ccc(C(F)(F)F)cc2)[C@@H](C)CN([C@H](C)CO)C(=O)c2cc(NC(=O)Nc3ccc(C(F)(F)F)cc3)ccc2O1	-23	0	65*
O=C(CCCCCC(=O)Nc1ccccc1O)N/N=C/c1ccc(OCCO)cc1	2	.	-16
C[C@@H]1CN([C@H](C)CO)C(=O)Cc2cc(NS(=O)(=O)c3ccc(F)cc3)ccc2O[C@@H]1CN(C)Cc1ccc(C(F)(F)F)cc1	-48	.	60*
COc1ccc(CN(C)C[C@H]2Oc3ccc(NS(=O)(=O)c4ccc(Cl)cc4)cc3CC(=O)N([C@H](C)CO)C[C@H]2C)cc1	-5	-1	71*
C[C@H]1CN([C@@H](C)CO)C(=O)c2cccc(NC(=O)Nc3ccc(F)cc3)c2O[C@@H]1CN(C)Cc1ccc(C(F)(F)F)cc1	-11	-1	13
O=C(O)CCCCCC(=O)N/N=C/c1cccs1	-12	.	-9
COC(=O)CCCCCCC(=O)N/N=C/c1cc(Br)cc(OC)c1O	32	0	26
C[C@@H]1CCCCO[C@@H](CN(C)C(=O)Nc2ccc(C(F)(F)F)cc2)[C@@H](C)CN([C@H](C)CO)C(=O)c2cc(NS(=O)(=O)c3ccc(F)cc3)ccc2O1	-13	0	71*
C[C@H]1CN([C@@H](C)CO)C(=O)c2cccc(NC(=O)c3ccncc3)c2O[C@H]1CN(C)CC1CC1	9	0	-17
COc1ccc(NC(=O)Nc2ccc3c(c2)C(=O)N([C@H](C)CO)C[C@H](C)[C@H](CN(C)Cc2ccc(C(=O)Nc4ccccc4N)cc2)O3)cc1	-9	2	17
C[C@@H]1CN([C@H](C)CO)C(=O)Cc2cc(NS(=O)(=O)c3ccc(Cl)cc3)ccc2O[C@H]1CN(C)Cc1ccc(C(=O)Nc2ccccc2N)cc1	5	.	69*
C[C@H](CO)N1C[C@H](C)[C@H](CN(C)Cc2ccc(C(F)(F)F)cc2)Oc2ccc(NC(=O)Cc3ccccc3)cc2CC1=O	6	0	?
C[C@H](CO)N1C[C@H](C)[C@H](CN(C)Cc2ccc(C(=O)Nc3ccccc3N)cc2)Oc2c(NC(=O)Nc3ccc4c(c3)OCO4)cccc2C1=O	-10	0	55
CC(C)=CCC[C@H](C)C/C=N/NC(=O)CCCCCCC(=O)NO	.	1	.
